Assay results from ChEMBL document CHEMBL1153453, “Schiff bases of 3-formylchromone as thymidine phosphorylase inhibitors” (Bioorg Med Chem, 2009).

target: Thymidine phosphorylase (Escherichia coli K-12, UniProt P07650); experiment: Inhibition of Escherichia coli thymidine phosphorylase; details: not given
Outline: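 E. coli thymidine phosphorylase, 0.05 or 0.002 U, in potassium phosphate buffer pH 7.4, preincubated with test compound 10 min at 25 °C. A 290 nm pre-read was then taken, substrate added (1.5 mM stock), and absorbance at 290 nm read after 10, 20 and 30 min. Increasing compound concentrations were tested in triplicate. IC50 was calculated from the inhibition data.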

Sequence of Thymidine phosphorylase (P07650 whole entry): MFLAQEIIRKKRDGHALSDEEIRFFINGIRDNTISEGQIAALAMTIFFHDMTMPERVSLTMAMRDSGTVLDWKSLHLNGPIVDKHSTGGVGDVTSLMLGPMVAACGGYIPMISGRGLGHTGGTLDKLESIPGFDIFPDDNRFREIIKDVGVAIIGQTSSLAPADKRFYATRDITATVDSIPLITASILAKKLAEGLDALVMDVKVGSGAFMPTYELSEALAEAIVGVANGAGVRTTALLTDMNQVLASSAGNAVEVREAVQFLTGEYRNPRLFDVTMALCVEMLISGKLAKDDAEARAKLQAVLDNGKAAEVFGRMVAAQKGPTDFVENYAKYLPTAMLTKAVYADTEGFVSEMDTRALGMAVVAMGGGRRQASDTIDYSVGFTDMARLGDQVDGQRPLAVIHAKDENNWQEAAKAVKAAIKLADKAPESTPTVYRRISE

SMILES | IC50
COc1cc([N+](=O)[O-])ccc1/N=C/c1coc2ccccc2c1=O | Not Active
Cc1ccc(/N=C/c2coc3ccccc3c2=O)cc1 | Not Active
Cc1cccc(C)c1/N=C/c1coc2ccccc2c1=O | Not Active
CC(C)(C)NC(NC(C)(C)C)c1coc2ccccc2c1=O | Not Active
COc1cccc(/N=C/c2coc3ccccc3c2=O)c1 | Not Active

Continued, values first:

IC50 | SMILES
Not Active | O=c1c(/C=N/c2ccncc2)coc2ccccc12
Not Active | O=c1c(/C=N/c2cccnc2)coc2ccccc12
Not Active | O=C(O)c1ccccc1/N=C/c1coc2ccccc2c1=O

same assay, conditions: read-out: IC50

SMILES | IC50
CCC(=O)N/N=C/c1coc2ccccc2c1=O | 146 µM
Cc1cccc([N+](=O)[O-])c1/N=C/c1coc2ccccc2c1=O | 480 µM
O=c1c(/C=N/CC/N=C/c2coc3ccccc3c2=O)coc2ccccc12 | 150 µM
O=c1c(/C=N/c2ccc(Cl)cc2Cl)coc2ccccc12 | 40.3 µM
COc1cc(/N=C/c2coc3ccccc3c2=O)ccc1C | 19.8 µM

The next lines start with the values.

IC50 | SMILES
340 µM | O=c1c(/C=N/c2ncccc2O)coc2ccccc12
473 µM | O=c1c(/C=N/C(CO)Cc2ccccc2)coc2ccccc12 (configuration not stated)
75.9 µM | O=C(c1ccccc1)c1cc(Cl)ccc1/N=C/c1coc2ccccc2c1=O
67.3 µM | Cc1cccc(/N=C/c2coc3ccccc3c2=O)c1
